# Data: ChEMBL document CHEMBL5653632, “PRMT5 inhibition disrupts splicing and stemness in glioblastoma” (Nat Commun, 2021)
# The source made the active and inactive calls. The calls are words filed in the database; no cut-off is given here.
# Assays:
# [1] = Antiproliferative activity against human G571 cells incubated for 9 to 12 days by IncuCyte zoom live-cell imaging analysis; type: functional, cell-based
# Method in brief: (§1)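 Adherent GSC lines on poly-L-ornithine/laminin in serum-free EGF/bFGF medium were exposed to nine concentrations from 3 nM to 30 µM, with three technical replicates per dose. Exposure lasted 9–20 days until DMSO controls were confluent, with drug-containing medium refreshed every 5 days. IncuCyte confluence was normalized to DMSO. Curves were built at the 95th percentile of DMSO time-to-confluence, and AAC was derived with PharmacoGx.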
# [2] = Antiproliferative activity against human G584 cells incubated for 9 to 12 days by IncuCyte zoom live-cell imaging analysis; type: functional, cell-based; method in brief: as §1
# [3] = Antiproliferative activity against human G567 cells incubated for 9 to 12 days by IncuCyte zoom live-cell imaging analysis; type: functional, cell-based; method in brief: as §1
# [4] = Antiproliferative activity against human G719 cells incubated for 9 to 12 days by IncuCyte zoom live-cell imaging analysis; type: functional, cell-based; method in brief: as §1
# [5] = Antiproliferative activity against human G613 cells incubated for 9 to 12 days by IncuCyte zoom live-cell imaging analysis; type: functional, cell-based; method in brief: as §1
# [6] = Antiproliferative activity against human BT301 cells incubated for 9 to 12 days by IncuCyte zoom live-cell imaging analysis; type: functional, cell-based
# [7] = Antiproliferative activity against human BT94 cells incubated for 9 to 12 days by IncuCyte zoom live-cell imaging analysis; type: functional, cell-based
# [8] = Antiproliferative activity against human G637 cells incubated for 9 to 12 days by IncuCyte zoom live-cell imaging analysis; type: functional, cell-based; method in brief: as §1
# [9] = Antiproliferative activity against human BT67 cells incubated for 9 to 12 days by IncuCyte zoom live-cell imaging analysis; type: functional, cell-based
# [10] = Antiproliferative activity against human BT238 cells incubated for 9 to 12 days by IncuCyte zoom live-cell imaging analysis; type: functional, cell-based
# [11] = Antiproliferative activity against human BT189 cells incubated for 9 to 12 days by IncuCyte zoom live-cell imaging analysis; type: functional, cell-based
# [12] = Antiproliferative activity against human HF7450 cells incubated for 9 to 12 days by IncuCyte zoom live-cell imaging analysis; type: functional, cell-based
# Method in brief: (§2)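 Adherent culture on poly-L-ornithine/laminin in serum-free NS-A medium with EGF and bFGF (10 ng/mL each) and heparin. Nine concentrations (3 nM–30 µM), three technical replicates per dose, DMSO control, medium and drug refreshed every 5 days, run until DMSO wells were confluent (9–20 days). Confluence was imaged live and normalized to DMSO. Curves were taken at the 95th percentile of time to DMSO confluence, and AAC was calculated.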
# [13] = Antiproliferative activity against human HF6562 cells incubated for 9 to 12 days by IncuCyte zoom live-cell imaging analysis; type: functional, cell-based; method in brief: as §2
# [14] = Antiproliferative activity against human G752 cells incubated for 9 to 12 days by IncuCyte zoom live-cell imaging analysis; type: functional, cell-based; method in brief: as §1
# [15] = molecular target: Protein arginine N-methyltransferase 5 (Homo sapiens) (UniProt O14744); assay: Inhibition of PRMT5 in human G797 cells assessed as reduction in SDMA level at 1 uM after 7 days by Western blot analysis; type: cell-based; conditions: time 7.0 day
# G583 [16] = assay: Induction of apoptosis in human G583 cells at 1 uM after 5 days by Annexin-V staining based IncuCyte live cell imaging analysis; type: functional; conditions: time 5.0 day
# G583 [17] = assay: Inhibition of cell growth in human G583 cells pretreated with compound for 14 days followed by compound washout and measured after 14 days; type: functional, cell-based; conditions: time 14.0 day
# Method in brief: (§3)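 GSC lines were treated with 1 µM for 14 days. Compound was then washed out, and growth was followed for a further 14 days.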
# G561 = assay: Inhibition of cell growth in human G561 cells pretreated with compound for 14 days followed by compound washout and measured after 14 days; type: functional, cell-based; conditions: time 14.0 day; method in brief: as §3
# G837 = assay: Inhibition of cell growth in human G837 cells pretreated with compound for 14 days followed by compound washout and measured after 14 days; type: functional, cell-based; conditions: time 14.0 day; method in brief: as §3
# G411 [18] = assay: Inhibition of cell growth in human G411 cells pretreated with compound for 14 days followed by compound washout and measured after 14 days; type: functional, cell-based; conditions: time 14.0 day; method in brief: as §3
# [19] = Drug concentration in NSG mouse plasma at 100 mg/kg, po measured after 24 hrs; type: ADME, organism-based
# Method in brief: (§4)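 Single oral gavage to NSG mice (n = 3) at 25, 50 or 100 mg/kg; a 10× DMSO stock was diluted into 1% HEC/0.25% Tween 80/0.05% antifoam. Sacrifice at 24 h. Plasma came from cardiac-puncture blood. Brains were taken after PBS transcardiac perfusion and flash frozen. LC-MS quantitation used a 10-point standard curve of 10–10,000 ng/mL.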
# [20] = Drug concentration in NSG mouse brain at 100 mg/kg, po measured after 24 hrs; type: ADME, organism-based; conditions: read-out: Ct; method in brief: as §4
# [21] = Toxicity in NSG mouse assessed as body weight loss at 50 mg/kg, po administered every other day for 3 weeks; type: organism-based; conditions: in vivo, 504 h
# [22] = Toxicity in NSG mouse assessed as body weight loss at 50 mg/kg, po administered as 3 days on and 4 days off schedule and measured upto 8 weeks; type: organism-based; conditions: in vivo, 1344 h
# Method in brief: (§5)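 NSG mice, 3 per group, dosed orally in weekly cycles of 3 days on and 4 days off. Weight and condition were recorded twice weekly. Mice losing more than 20% body weight were sacrificed.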
# [23] = Toxicity in NSG mouse assessed as tolerability at 50 mg/kg, po administered as 3 days on and 4 days off schedule and measured upto 8 weeks; type: organism-based; conditions: in vivo, 1344 h; method in brief: as §5
# G411 [24] = assay: Antitumor activity against human G411 xenografted in NSG mouse assessed as mean survival time at 50 mg/kg, po administered as 3 days on and 4 days off schedule for 4 cycles (reference value: 30 days); type: functional; conditions: time 28 day
# Method in brief: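 Female NSG mice, 5–10 weeks old, 12 per group. 2 × 10^4 G411 cells were injected stereotactically into the forebrain, 3 mm deep. Oral gavage started 1 week later in vehicle of 1% HEC/0.25% Tween 80/0.05% antifoam, given daily for 3 days then 4 days off, for 4 cycles or until end point. Mice were euthanized at neurological symptoms with domed head. Survival was compared by log-rank test.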
# G411 [25] = assay: Antitumor activity against human G411 cells xenografted in NSG mouse assessed as reduction in dense cell growth at 50 mg/kg, po administered as 3 days on and 4 days off schedule for 4 cycles; type: functional, organism-based; conditions: time 28.0 day
# Method in brief: (§6)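 Female NSG mice aged 5–10 weeks received 2 × 10^4 G411 GSCs stereotaxically into the forebrain (2 mm lateral, 1 mm posterior to bregma, 3 mm deep). From 1 week post-implant, mice got 50 mg/kg by oral gavage in 1% HEC/0.25% Tween 80/0.05% antifoam, 3 days on/4 off, for 4 cycles or until endpoint. Endpoint brains went to H&E; tumor tissue went to SDMA western blot.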
# G411 [26] = assay: In vivo inhibition of PRMT5 in human G411 cells xenografted in NSG mouse assessed as reduction in SDMA level at 50 mg/kg, po administered as 3 days on and 4 days off schedule for 4 cycles; type: functional, organism-based; conditions: time 28.0 day; method in brief: as §6
# [27] = Antiproliferative activity against human BT50 cells incubated for 9 to 12 days by IncuCyte zoom live-cell imaging analysis; type: functional, cell-based
# Sequence of Protein arginine N-methyltransferase 5 (Homo sapiens) (O14744 whole entry): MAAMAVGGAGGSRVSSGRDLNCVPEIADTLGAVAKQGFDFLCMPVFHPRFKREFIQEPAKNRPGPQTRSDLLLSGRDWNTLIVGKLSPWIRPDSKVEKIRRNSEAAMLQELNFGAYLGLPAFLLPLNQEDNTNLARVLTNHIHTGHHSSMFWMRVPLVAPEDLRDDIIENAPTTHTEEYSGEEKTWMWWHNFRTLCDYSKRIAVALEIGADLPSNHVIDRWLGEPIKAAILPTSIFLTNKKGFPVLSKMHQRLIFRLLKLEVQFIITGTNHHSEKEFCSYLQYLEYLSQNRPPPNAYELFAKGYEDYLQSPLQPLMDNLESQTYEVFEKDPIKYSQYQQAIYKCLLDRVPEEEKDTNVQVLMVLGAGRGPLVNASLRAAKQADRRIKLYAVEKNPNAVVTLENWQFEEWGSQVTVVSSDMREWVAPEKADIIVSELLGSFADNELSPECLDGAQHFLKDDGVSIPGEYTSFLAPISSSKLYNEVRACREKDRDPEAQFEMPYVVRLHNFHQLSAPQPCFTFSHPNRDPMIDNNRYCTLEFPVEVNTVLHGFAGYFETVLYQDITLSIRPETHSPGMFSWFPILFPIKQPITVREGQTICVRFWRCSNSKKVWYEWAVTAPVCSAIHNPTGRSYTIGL
compound,measurement,setting,value
O=C(NC[C@H](O)CN1CCc2ccccc2C1)c1ccnc(NC2CCC2)c1,IC50,[1],45600 nM
same,IC50,[2],39000 nM
same,IC50,[3],29300 nM
same,IC50,[4],9230 nM
same,IC50,[5],19200 nM
same,IC50,[6],100 nM
same,IC50,[7],60 nM
same,IC50,[8],340 nM
same,IC50,[9],50 nM
same,IC50,[10],150 nM
same,IC50,[11],110 nM
same,EC50,[12],155 nM
same,EC50,[13],63 nM
same,EC50,[14],50 nM
same,inhibition,[15],Active
same,Activity,G583 [16],Active
same,inhibition,G583 [17],Active
same,inhibition,G561,inactive
same,inhibition,G837,inactive
same,inhibition,G411 [18],inactive
Nc1ncnc2c1ccn2[C@@H]1O[C@H]([C@H](O)c2ccccc2)[C@@H](O)[C@H]1O,EC50,[12],3 nM
same,EC50,[13],0.66 nM
same,inhibition,[15],Active
same,Activity,G583 [16],Active
same,concentration at 24 h,[19],159 nM
same,concentration at 24 h,[20],269 nM
same,Activity,[21],> 20%
same,Activity,[22],< 10%
same,Activity,[23],Non-Toxic
same,Time,G411 [24],37 days
same,Activity,G411 [25],Active
same,inhibition,G411 [26],Active
same,IC50,[27],20 nM
